NALP1 inh: blocks the NALP1 inflammasome reconstituted in yeast; S. cerevisiae NALP1/ASC/caspase-1 growth, X-gal OD620, 72 h; inhibition, % at 10 µM; 280,000 tested, 0.61% active; in the data active means inhibition mostly above about 24%, no sharp cut-off; inactive means mostly below about 32%
FID counter: counter-screen for HCV NS3 helicase inhibitors: DNA intercalator displacement. inhibition, % at 7.9 µM. 290,000 tested, 0.17% active. DNA fluorescent intercalator displacement, fluorescence; in the data active means inhibition above about 37%;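 further: 0% = vehicle and 100% = reference compound; higher means more ethidium bromide displaced from hairpin DNA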
VIM-2 inh: inhibitors of Pseudomonas aeruginosa VIM-2 metallo-beta-lactamase. purified VIM-2, nitrocefin hydrolysis, epi-absorbance fluorescence. inhibition, % at 5.6 µM. 290,000 tested, 0.89% active. AID 1527;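 active means inhibition above the mean of all tested compounds plus 3 SD, cutoff set per screening run, cut at about 7.5% in these data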;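 further: red hydrolysis product quenches plate fluorescence so inhibitors raise well fluorescence; 0% = enzyme with DMSO and 100% = DMSO without enzyme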
SUMO Mot1 rescue: blocks SUMOylation pathway, rescuing yeast Mot1-301 growth. S. cerevisiae Mot1-301 growth rescue, ATP luminescence, 38.5C; percent above DMSO median, 100 means doubled. AID 2716. 320,000 tested, 1% active. growth rescue, % at 18.8 µM;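 active means every valid replicate shows activation above 250% relative to neutral control wells; inactive means the rest, any valid replicate at or below 250%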;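 further: OY570 slx delta 5 strain wells were the positive control but not used for scaling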
UBC9 SUMO inh: blocks human SUMOylation mediated by UBC9; HTRF SUMOylation assay, SAE1/SAE2 + UBC9, in vitro; inhibition, % at 35 µM; 290,000 tested, 0.36% active; in the data active means inhibition above about 50%, passing the limit was not always enough
Target sequence (P63279 whole entry, looked up): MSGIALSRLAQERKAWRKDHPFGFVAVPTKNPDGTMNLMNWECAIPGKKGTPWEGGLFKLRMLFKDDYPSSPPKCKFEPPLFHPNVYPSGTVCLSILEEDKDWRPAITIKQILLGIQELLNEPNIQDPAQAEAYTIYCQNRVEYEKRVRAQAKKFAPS
IMP-1 inh-1: blocks Pseudomonas aeruginosa IMP-1 metallo-beta-lactamase; purified IMP-1, nitrocefin hydrolysis, epi-absorbance fluorescence; inhibition, % at 5.6 µM; 290,000 tested, 0.45% active; AID 1556;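 active means inhibition above the mean plus 3 SD of all compounds in the same screening run, cut at about 4.5% in these data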;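 further: 0% = IMP-1 with DMSO and 100% = DMSO wells lacking enzyme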
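Material – recombinant IMP-1 enzyme, purified · Amount – IMP-1 0.2 nM before substrate addition · Medium – HEPES buffer pH 7.1 with ZnSO4 and Brij 35 · Timing – 25 °C, 15 min preincubation, 25 min reaction · Measured by – plate fluorescence quenching by hydrolysis product, ex 480/em 530 nm · Read-out – percent enzyme inhibition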
IMP-1 inh-2: selectivity counter-screen for VIM-2 inhibitors: IMP-1 metallo-beta-lactamase inhibitors; shares compounds with VIM-2 inh; purified IMP-1, nitrocefin hydrolysis, epi-absorbance fluorescence; inhibition, % at 5.6 µM; 1,300 tested, under 10 active; call rule not given here;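 further: 0% = enzyme with vehicle and 100% = vehicle without enzyme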
VIM-2 FRET inh: counter-screen for VIM-2 inhibitors: epi-absorbance artifacts via FRET; 1,300 tested, 23% active; inhibition, % at 5.6 µM; shares compounds with VIM-2 inh; purified VIM-2, CCF2 FRET substrate hydrolysis;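 active means inhibition above the mean of all tested compounds plus 3 SD, cut at about 19% in these data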;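 further: 0% = VIM-2 plus DMSO and 100% = no enzyme wells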
TEM-1 inh: selectivity counter-screen for VIM-2 inhibitors: E. coli TEM-1 inhibitors. shares compounds with VIM-2 inh. Purified TEM-1, nitrocefin hydrolysis, epi-absorbance fluorescence. inhibition, % at 5.6 µM. 1,300 tested, 3% active. AID 1866;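 active means inhibition above that campaign's mean inhibition plus 3 SD, cut at about 0.46% in these data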;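 further: 0% = TEM-1 with DMSO and 100% = TEM-1 with 100 µM potassium clavulanate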
Target sequence (P62593 whole entry, looked up): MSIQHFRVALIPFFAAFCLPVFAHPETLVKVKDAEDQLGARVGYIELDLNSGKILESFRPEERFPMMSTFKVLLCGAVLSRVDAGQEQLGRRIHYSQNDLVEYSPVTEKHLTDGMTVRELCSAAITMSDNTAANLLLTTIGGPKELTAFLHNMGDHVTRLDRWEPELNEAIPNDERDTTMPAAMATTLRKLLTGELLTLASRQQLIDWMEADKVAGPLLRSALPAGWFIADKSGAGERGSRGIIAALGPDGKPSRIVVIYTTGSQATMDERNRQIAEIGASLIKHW
VIM-2 confirm 2: confirmation of P. aeruginosa VIM-2 metallo-beta-lactamase inhibitors; shares compounds with VIM-2 inh; purified VIM-2, nitrocefin hydrolysis, epi-absorbance; inhibition, % at 5.6 µM; 1,300 tested, 96% active;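 active means inhibition of the VIM-2 beta-lactamase enzyme above about 11% from the earlier first-round screen, limit read from the data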;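 further: 0% = VIM-2 with DMSO and 100% = buffer wells without enzyme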
An asterisk follows results filed as active; x = not tested or not shown. The list is not random: actives were taken first. Their share in the collection is about 2.9%.

SMILES	NALP1 inh	FID counter	VIM-2 inh	SUMO Mot1 rescue	UBC9 SUMO inh	IMP-1 inh-1	IMP-1 inh-2	VIM-2 FRET inh	TEM-1 inh	VIM-2 confirm 2
COCCCNC(=O)CCc1c(C)nc2c(-c3ccc(F)cc3)c(C)nn2c1C	x	-30	0	-3	20	-1	x	x	x	x
c1csc(Cc2nn3c(-c4n[nH]c5c4CCC5)nnc3s2)c1	-4	-17	13*	294	25	0	-2	5	-7	22*
Nc1nc(/C=C/c2cccnc2)nc(-c2ccccc2O)n1	25	-1	23*	24	-23	-1	-3	-4	-7	60*
O=C(CNc1ccc2ccccc2c1)N/N=C/c1cc2ccccc2nc1Cl	17	-2	22*	2	88	1	-4	3	-9	34*
CCC(c1n[nH]c(=S)n1-c1ccccc1)N(C)C (centres undefined)	25	0	17*	-13	-1	-6	-3	34*	-4	26*
COc1ccc(-c2nnc3sc(CCN4C(=O)c5ccccc5C4=O)nn23)cc1	12	-8	18*	191	13	-2	-2	-3	-3	4
O=C1C(=O)N(O)C2CCCCC2N1O (centres undefined)	24	3	13*	5	-12	-3	-4	47*	-7	24*
O=C1CCC(C(=O)OCC(=O)N2N=C3/C(=C/c4ccccc4)CCCC3C2c2ccccc2)N1 (centres undefined)	17	-41	-3	4	10	-6	x	x	x	x
O=S(=O)(Nc1nc2ccccc2nc1N1CCN(c2ccccc2F)CC1)c1ccc(Cl)cc1	4	-5	-4	x	24	-1	x	x	x	x
O=C(/C=C/Nc1ccc(F)c(Cl)c1)c1ccccc1	-11	-7	3	189	-5	1	x	x	x	x
Cc1nc(C)c(/C(O)=C/c2nc3ccccc3oc2=O)s1	61*	-4	19*	14	32	-4	-2	11	-6	2
Cc1c(C#N)c(O)n(CCO)c(=O)c1N=Nc1ccc(S(N)(=O)=O)cc1	3	1	-2	-12	-22	-5	x	x	x	x
CCOC(=O)c1c(C)n(C)c2ccc(OCC(O)CN3CCN(C)CC3)cc12 (centres undefined)	-1	28	69*	-18	13	3	-3	4	-6	75*
CCOc1ccccc1NC(=O)C(NC(=O)C1CCC(C)CC1)C(C)C (centres undefined)	6	-7	-3	42	14	-2	x	x	x	x
Cc1cc(Cl)n2nc(C)c(-c3ccc(Cl)cc3)c2n1	-19	7	-5	x	6	-2	x	x	x	x
CCOC(=O)c1sc(NC(=O)CCN2CCN(C)CC2)c(C(=O)OCC)c1C	19	10	16*	13	18	-2	-3	1	-7	48*
Cc1ccc(NC(=O)CCc2ccc(C)o2)cc1	18	-7	-2	-3	5	-4	x	x	x	x
COc1ccc(OC)c(C2/C(=C(/O)c3ccccc3)C(=O)C(=O)N2Cc2ccco2)c1 (centres undefined)	12	-40	66*	3	16	-1	-3	77*	-6	70*
Cc1cc(NCCCN2CCOCC2)n2c(nc3ccccc32)c1C#N	1	13	40*	-6	32	-1	-2	-9	-5	57*
CCC1CN(C(=O)N2CCC(C(=O)NCc3cccc(F)c3)CC2)c2ccccc2O1 (centres undefined)	-1	-55	-5	-12	-4	-3	x	x	x	x
Cc1ccc2cccnc2c1N	11	-1	16*	-6	15	-3	-3	-10	-5	40*
C=CCN1CC(O)=C(c2nc3ccccc3[nH]2)C1=N	25	1	-3	-2	4	-1	x	x	x	x
Cc1cc([N+](=O)[O-])ccc1NC(=O)CSc1nnc(C)n1C	0	-2	-2	94	2	1	x	x	x	x
O=Cc1ccc(-c2ccc(Cl)cc2Cl)[nH]1	-6	3	0	281	4	1	x	x	x	x
COc1cc(CC(=O)N(c2ccccc2)c2nc(C)cs2)cc(OC)c1OC	10	-29	-4	6	12	-2	x	x	x	x
SMILES	NALP1 inh	FID counter	VIM-2 inh	SUMO Mot1 rescue	UBC9 SUMO inh	IMP-1 inh-1	IMP-1 inh-2	VIM-2 FRET inh	TEM-1 inh	VIM-2 confirm 2
CC(Oc1ccc2c3c(c(=O)oc2c1)CCCC3)C(=O)NCCCn1ccnc1 (centres undefined)	-20	13	23*	4	4	-4	-4	-6	-6	40*
CCOC(=O)c1c(NC(=O)CSc2ncn[nH]2)sc(C(C)=O)c1C	8	-21	24*	-31	1	-4	-2	-2	-6	32*
CC(=O)c1c2c3c(cccc3n(C)c1=O)C(=O)c1ccccc1-2	12	23	22*	-5	26	3	-2	-3	-4	30*
Cn1c(C(=O)NCC2CCCO2)cc2c(=O)n(C)c3ccccc3c21 (centres undefined)	x	-20	15*	123	2	-1	-3	0	-6	20*
O=C(COc1ccc(Br)cc1)N/N=C1/SCC(=O)N1Cc1ccccc1	21	-15	-4	-13	-6	-4	x	x	x	x
CCn1c(C)c(C(C)=O)c(N2CCN(C(c3ccccc3)c3ccccc3)CC2)nc1=S	15	-2	0	-14	1	-3	x	x	x	x
COC(=O)c1cc(CNC(=O)CCCSc2ccccc2)ccc1OC	-10	-35	-3	x	11	-4	x	x	x	x
Cc1ccc2ccc(S(=O)(=O)NCc3ccccn3)cc2c1	9	-22	-3	-6	6	-3	x	x	x	x
CN(CCOc1ccc(-c2ccn(S(=O)(=O)c3c(Cl)cccc3Cl)n2)cc1)c1ccccn1	-10	-3	-4	22	-10	-2	x	x	x	x
Cc1cccc(CC(=O)c2c[nH]c3ccccc23)c1	-5	-3	-3	32	-5	-2	x	x	x	x
COc1ccc(S(=O)(=O)NCC2CCCN(Cc3cccc(C(C)=O)c3)C2)cc1 (centres undefined)	6	1	0	51	-1	0	x	x	x	x

Source: PubChem
